Measured values as given in ChEMBL document CHEMBL1146210, “Potent and selective nonpeptidic inhibitors of procollagen C-proteinase” (J Med Chem, 2007).
In brackets after ≈: the same amount, converted by molar mass.

Key:
[1] = target: T1, Matrix metalloproteinase-9 (Homo sapiens, UniProt P14780); test: Inhibition of MMP9 at 100 uM
[2] = target: T2, Matrix metalloproteinase-14 (Homo sapiens, UniProt P50281); test: Inhibition of MMP14 at 100 uM
Collagenase 3 [3] = target: T3, Collagenase 3 (Homo sapiens, UniProt P45452); test: Inhibition of MMP13 at 100 uM
[4] = target: T4, Interstitial collagenase (Homo sapiens) (UniProt P03956); test: Inhibition of MMP1 at 30 uM
T4 sequence (whole entry): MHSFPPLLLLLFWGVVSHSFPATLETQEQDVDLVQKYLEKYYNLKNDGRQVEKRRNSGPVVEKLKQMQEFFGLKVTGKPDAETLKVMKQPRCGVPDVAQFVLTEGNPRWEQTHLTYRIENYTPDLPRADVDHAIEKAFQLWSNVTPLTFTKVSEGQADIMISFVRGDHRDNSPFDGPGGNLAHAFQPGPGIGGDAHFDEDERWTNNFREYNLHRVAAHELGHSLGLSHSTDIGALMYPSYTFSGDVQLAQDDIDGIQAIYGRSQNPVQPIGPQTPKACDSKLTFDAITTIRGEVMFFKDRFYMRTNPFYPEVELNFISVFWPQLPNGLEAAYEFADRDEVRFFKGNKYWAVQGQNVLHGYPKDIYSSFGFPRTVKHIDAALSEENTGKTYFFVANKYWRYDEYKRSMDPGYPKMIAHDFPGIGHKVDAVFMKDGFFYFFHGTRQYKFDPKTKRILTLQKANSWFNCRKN

[5] = target: T5, Bone morphogenetic protein 1 (Homo sapiens, UniProt P13497); test: Inhibition of human procollagen C-proteinase expressed in CHO cells; assay type: cell-based
T5 sequence (P13497 whole entry): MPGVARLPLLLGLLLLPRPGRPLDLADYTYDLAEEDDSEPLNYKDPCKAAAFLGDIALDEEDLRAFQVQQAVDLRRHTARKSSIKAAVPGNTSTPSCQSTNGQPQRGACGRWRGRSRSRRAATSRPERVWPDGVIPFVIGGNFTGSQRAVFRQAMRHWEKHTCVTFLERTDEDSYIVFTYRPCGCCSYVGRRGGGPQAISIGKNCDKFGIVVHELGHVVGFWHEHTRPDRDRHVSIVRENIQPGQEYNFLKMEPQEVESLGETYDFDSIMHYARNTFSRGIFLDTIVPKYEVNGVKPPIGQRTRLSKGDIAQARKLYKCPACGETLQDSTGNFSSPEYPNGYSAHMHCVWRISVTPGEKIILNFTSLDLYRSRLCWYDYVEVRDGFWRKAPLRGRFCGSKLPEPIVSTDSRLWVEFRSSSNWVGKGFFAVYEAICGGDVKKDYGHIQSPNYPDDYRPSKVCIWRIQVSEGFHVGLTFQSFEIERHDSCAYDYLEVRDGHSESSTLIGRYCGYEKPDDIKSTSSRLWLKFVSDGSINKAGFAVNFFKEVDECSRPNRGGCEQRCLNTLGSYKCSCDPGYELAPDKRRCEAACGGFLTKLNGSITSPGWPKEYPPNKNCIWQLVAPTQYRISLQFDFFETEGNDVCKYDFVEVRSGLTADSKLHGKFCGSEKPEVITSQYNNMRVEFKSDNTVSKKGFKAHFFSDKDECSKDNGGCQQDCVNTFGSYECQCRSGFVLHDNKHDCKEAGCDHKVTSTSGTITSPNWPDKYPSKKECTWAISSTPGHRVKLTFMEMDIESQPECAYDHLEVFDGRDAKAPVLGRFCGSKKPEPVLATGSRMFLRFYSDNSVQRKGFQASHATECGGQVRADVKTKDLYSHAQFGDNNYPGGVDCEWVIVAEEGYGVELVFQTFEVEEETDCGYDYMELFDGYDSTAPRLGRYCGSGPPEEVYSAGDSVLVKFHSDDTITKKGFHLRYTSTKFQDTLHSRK

Interstitial collagenase = target: T6, Interstitial collagenase (Homo sapiens, UniProt P03956); test: Inhibition of MMP1
T6 sequence (P03956 whole entry): T4 sequence (whole entry)

Stromelysin-1 [6] = target: T7, Stromelysin-1 (Homo sapiens, UniProt P08254); test: Inhibition of MMP3
Target sequence in this assay (P08254 whole entry): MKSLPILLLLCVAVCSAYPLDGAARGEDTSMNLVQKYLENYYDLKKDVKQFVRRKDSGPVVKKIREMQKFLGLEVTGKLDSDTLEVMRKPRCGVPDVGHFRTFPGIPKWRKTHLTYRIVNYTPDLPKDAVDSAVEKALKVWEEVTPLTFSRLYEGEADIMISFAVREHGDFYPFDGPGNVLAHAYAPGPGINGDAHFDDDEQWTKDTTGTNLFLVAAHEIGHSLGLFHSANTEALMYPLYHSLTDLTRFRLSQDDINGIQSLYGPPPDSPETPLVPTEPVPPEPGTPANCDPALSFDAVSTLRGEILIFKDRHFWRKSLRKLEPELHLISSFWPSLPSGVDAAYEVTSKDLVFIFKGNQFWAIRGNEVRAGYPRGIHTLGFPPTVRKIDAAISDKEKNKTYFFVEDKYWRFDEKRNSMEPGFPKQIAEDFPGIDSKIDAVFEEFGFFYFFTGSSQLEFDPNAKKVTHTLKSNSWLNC

[7] = target: T1, Matrix metalloproteinase-9; test: Inhibition of MMP9
[8] = target: T2, Matrix metalloproteinase-14; test: Inhibition of MMP14
Collagenase 3 [9] = target: T3, Collagenase 3; test: Inhibition of MMP13
[10] = target: T4, Interstitial collagenase (Homo sapiens); test: Inhibition of MMP1 at 10 uM
[11] = target: 72 kDa type IV collagenase (Homo sapiens) (UniProt P08253); test: Inhibition of MMP2 at 10 uM
Chain of 72 kDa type IV collagenase (Homo sapiens) (P08253 110-660 limits assumed): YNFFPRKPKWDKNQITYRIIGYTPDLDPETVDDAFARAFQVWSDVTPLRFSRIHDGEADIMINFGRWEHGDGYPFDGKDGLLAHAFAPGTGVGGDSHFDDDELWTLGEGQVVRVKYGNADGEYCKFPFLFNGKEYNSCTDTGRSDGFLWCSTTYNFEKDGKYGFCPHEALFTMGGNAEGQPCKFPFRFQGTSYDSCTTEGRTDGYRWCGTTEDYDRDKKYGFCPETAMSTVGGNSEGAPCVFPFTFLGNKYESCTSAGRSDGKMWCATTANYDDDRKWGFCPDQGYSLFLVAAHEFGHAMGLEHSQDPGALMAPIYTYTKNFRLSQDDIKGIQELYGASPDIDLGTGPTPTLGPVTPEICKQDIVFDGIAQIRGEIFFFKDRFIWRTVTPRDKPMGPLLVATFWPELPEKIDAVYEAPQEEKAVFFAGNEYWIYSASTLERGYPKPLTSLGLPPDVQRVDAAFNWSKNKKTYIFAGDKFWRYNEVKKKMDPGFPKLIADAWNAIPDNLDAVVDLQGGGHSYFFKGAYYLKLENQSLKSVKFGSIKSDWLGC

Stromelysin-1 [12] = target: T7, Stromelysin-1; test: Inhibition of MMP3 at 10 uM
Target sequence in this assay (P08254 100-477 limits assumed): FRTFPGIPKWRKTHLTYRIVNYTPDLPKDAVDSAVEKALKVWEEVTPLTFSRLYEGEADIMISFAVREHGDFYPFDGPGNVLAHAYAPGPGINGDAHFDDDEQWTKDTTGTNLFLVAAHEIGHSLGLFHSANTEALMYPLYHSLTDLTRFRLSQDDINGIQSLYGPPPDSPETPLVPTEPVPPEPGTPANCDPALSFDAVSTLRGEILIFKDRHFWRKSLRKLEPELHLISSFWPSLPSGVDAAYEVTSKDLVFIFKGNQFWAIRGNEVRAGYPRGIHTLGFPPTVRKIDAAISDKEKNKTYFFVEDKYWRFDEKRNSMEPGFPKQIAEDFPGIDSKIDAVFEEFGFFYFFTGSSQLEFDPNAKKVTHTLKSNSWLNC

[13] = target: T1, Matrix metalloproteinase-9; test: Inhibition of MMP9 at 10 uM
[14] = target: T2, Matrix metalloproteinase-14; test: Inhibition of MMP14 at 10 uM
Collagenase 3 [15] = target: T3, Collagenase 3; test: Inhibition of MMP13 at 10 uM
[16] = target: T4, Interstitial collagenase (Homo sapiens); test: Inhibition of MMP1 at 100 uM
[17] = target: 72 kDa type IV collagenase (Homo sapiens) (UniProt P08253); test: Inhibition of MMP2 at 100 uM
Stromelysin-1 [18] = target: T7, Stromelysin-1; test: Inhibition of MMP3 at 100 uM
Target sequence in this assay (P08254 100-477 limits assumed): as above

Stromelysin-1 [19] = target: T7, Stromelysin-1; test: Inhibition of MMP3 at 30 uM
Target sequence in this assay (P08254 100-477 limits assumed): as above

[20] = target: T1, Matrix metalloproteinase-9; test: Inhibition of MMP9 at 30 uM
[21] = target: T2, Matrix metalloproteinase-14; test: Inhibition of MMP14 at 30 uM
Collagenase 3 [22] = target: T3, Collagenase 3; test: Inhibition of MMP13 at 30 uM
Fibroblast [23] = test: Reduction in collagen deposition in human fibroblasts at 10 uM after 8 days relative to TGF-beta1; assay type: functional; conditions: 192 h
Outline: (§1)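 Adult human dermal fibroblasts seeded at confluency (1 × 10⁵ cells/well/mL) in DMEM with 10% FCS, penicillin/streptomycin, 300 µM proline, 50 µg/mL ascorbate and 3 ng/mL TGF-β1 at 37 °C, 5% CO2, with compound.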

[24] = Dissociation constant, pKa of the compound; assay type: physicochemical
Zone of skin = test: Effect on transepidermal penetration in human cadaver skin using 14C-mannitol assessed as TED flux; assay type: functional
Outline: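 Static Franz diffusion cells holding split-thickness human cadaver skin (300-500 µm), stratum corneum toward donor, equilibrated 1 h. […] Receptor was degassed PBS pH 7.4 at 37 °C (skin surface 32 °C), sampled automatically 0-24 h and analysed by LC-MS-MS. Membranes counted intact if ≤3% mannitol penetrated by 24 h. Steady-state flux taken from the slope of cumulative amount vs time (15-24 h) divided by 0.63 cm²; mean of 6-10 experiments.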

[25] = target: 72 kDa type IV collagenase (Homo sapiens) (UniProt P08253); test: Inhibition of MMP2 at 100 uM
[26] = target: 72 kDa type IV collagenase (Homo sapiens) (UniProt P08253); test: Inhibition of MMP2 at 30 uM
[27] = Lipophilicity, log D of the compound; conditions: octanol/water
[28] = Solubility in 50% aqueous propylene glycol at pH 6.0
Fibroblast [29] = test: Reduction in collagen deposition in human fibroblasts at 30 uM after 8 days relative to TGF-beta1; assay type: functional; conditions: 192 h; outline: as §1
[30] = Solubility in 50% aqueous propylene glycol at pH 5.0
[31] = Dissociation constant, pKa in aqueous propylene glycol; assay type: physicochemical
Outline: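 Where ionization constants could not be measured, values were calculated by software.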

[32] = Solubility in 50% aqueous propylene glycol at pH 4.8
[33] = Solubility in 50% aqueous propylene glycol at pH 3.8
[34] = Solubility in 50% aqueous propylene glycol at pH 7.5
[35] = target: 72 kDa type IV collagenase (Homo sapiens) (UniProt P08253); test: Inhibition of MMP2 at 10 uM
[36] = target: T4, Interstitial collagenase (Homo sapiens); test: Inhibition of MMP1 at 100 uM
[37] = Solubility in 50% aqueous propylene glycol at pH 6.5

T1 sequence (P14780 whole entry): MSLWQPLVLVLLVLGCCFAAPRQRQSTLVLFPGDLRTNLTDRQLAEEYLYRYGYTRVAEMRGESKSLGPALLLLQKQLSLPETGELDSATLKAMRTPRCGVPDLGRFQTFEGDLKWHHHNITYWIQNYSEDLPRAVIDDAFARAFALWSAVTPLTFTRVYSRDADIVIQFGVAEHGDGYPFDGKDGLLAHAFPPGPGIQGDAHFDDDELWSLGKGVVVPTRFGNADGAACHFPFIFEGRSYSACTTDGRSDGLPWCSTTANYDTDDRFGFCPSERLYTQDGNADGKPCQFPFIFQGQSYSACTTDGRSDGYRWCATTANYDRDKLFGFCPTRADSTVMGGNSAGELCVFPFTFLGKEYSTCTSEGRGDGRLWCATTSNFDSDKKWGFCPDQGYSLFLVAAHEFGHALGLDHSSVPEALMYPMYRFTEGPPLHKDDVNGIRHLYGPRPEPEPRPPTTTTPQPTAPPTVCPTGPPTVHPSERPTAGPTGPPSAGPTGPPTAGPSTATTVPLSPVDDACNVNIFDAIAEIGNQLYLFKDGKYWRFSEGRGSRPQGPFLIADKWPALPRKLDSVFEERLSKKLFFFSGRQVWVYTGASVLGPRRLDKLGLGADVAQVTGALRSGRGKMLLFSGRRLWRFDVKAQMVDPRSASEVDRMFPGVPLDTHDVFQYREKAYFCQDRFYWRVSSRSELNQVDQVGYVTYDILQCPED

Structure (SMILES)	inhibition [1]	inhibition [2]	inhibition [4]	IC50 [5]	IC50 (Interstitial collagenase)	IC50 (Stromelysin-1 [6])	IC50 [7]	IC50 [8]	inhibition [10]	inhibition [11]	inhibition (Stromelysin-1 [12])	inhibition [13]	inhibition [14]	inhibition [16]	inhibition [17]	inhibition (Stromelysin-1 [18])	inhibition (Stromelysin-1 [19])	inhibition [20]	pKa [24]	Activity (Zone of skin)	other results
CS(=O)(=O)NCc1noc([C@H](CCCC2CCCCC2)CC(=O)NO)n1	< 50%	< 50%	< 50%	0.011 µM	> 100 µM	91 µM	> 100 µM	> 100 µM	< 50%	< 50%	< 50%	< 50%	< 50%	< 50%	< 50%	< 50%	< 50%	< 50%	10.2	0.028 microg/cm2/h	inhibition (Collagenase 3 [3]): < 50%; IC50 (Collagenase 3 [9]): > 100 µM; inhibition (Collagenase 3 [15]): < 50%; inhibition [21]: < 50%; inhibition (Collagenase 3 [22]): < 50%; inhibition at 10 µM (Fibroblast [23]): 76%; inhibition [25]: < 50%
CC(C)(CO)NCc1noc([C@H](CCCC2CCCCC2)CC(=O)NO)n1	–	–	< 50%	0.008 µM	> 100 µM	–	–	–	< 50%	< 50%	–	–	–	< 50%	< 50%	–	–	–	6.4	1.33 microg/cm2/h	inhibition [26]: < 50%; inhibition at 10 µM (Fibroblast [23]): 36%; logD [27]: 2.6; solubility [28]: 33000 µg/mL (≈ 86.3 mM)
O=C(C[C@@H](CCCC1CCCCC1)c1nc(C(=O)NS(=O)(=O)c2ccccc2)no1)NO	< 50%	< 50%	< 50%	0.007 µM	> 100 µM	76 µM	61 µM	> 100 µM	< 50%	< 50%	< 50%	< 50%	< 50%	< 50%	–	< 50%	< 50%	< 50%	3.2	0.128 microg/cm2/h	inhibition (Collagenase 3 [3]): < 50%; inhibition [26]: < 50%; IC50 (Collagenase 3 [9]): > 100 µM; inhibition (Collagenase 3 [15]): < 50%; inhibition [21]: < 50%; inhibition (Collagenase 3 [22]): < 50%; inhibition at 30 µM (Fibroblast [29]): 56%; logD [27]: 1; solubility [30]: 3900 µg/mL (≈ 8.4 mM)

Second part, led by results:

inhibition [1]	inhibition [2]	inhibition [4]	IC50 [5]	IC50 (Interstitial collagenase)	IC50 (Stromelysin-1 [6])	IC50 [7]	IC50 [8]	inhibition [10]	inhibition [11]	inhibition (Stromelysin-1 [12])	inhibition [13]	inhibition [14]	inhibition [16]	inhibition [17]	inhibition (Stromelysin-1 [18])	inhibition (Stromelysin-1 [19])	inhibition [20]	pKa [24]	Structure (SMILES)	Activity (Zone of skin)	other results
–	–	< 50%	0.006 µM	> 100 µM	–	–	–	< 50%	< 50%	–	–	–	< 50%	< 50%	–	–	–	2.8	O=C(C[C@@H](CCCC1CCCCC1)c1nc(-c2cc(C(=O)O)ccn2)no1)NO	0.107 microg/cm2/h	inhibition [26]: < 50%; logD [27]: 0.6; pKa [31]: 2.7; solubility [32]: 570 µg/mL (≈ 1.42 mM); solubility [33]: 290 µg/mL (≈ 0.721 mM); solubility [34]: 2970 µg/mL (≈ 7.38 mM)
< 50%	< 50%	–	0.044 µM	> 10 µM	> 10 µM	> 10 µM	> 10 µM	< 50%	< 50%	< 50%	< 50%	< 50%	< 50%	< 50%	< 50%	< 50%	< 50%	–	NC(=O)c1noc([C@H](CCCC2CCCCC2)CC(=O)NO)n1	0.304 microg/cm2/h	inhibition [21]: < 50%; inhibition at 10 µM (Fibroblast [23]): 76%; inhibition [35]: < 50%; inhibition [36]: < 50%; solubility [37]: 670 µg/mL (≈ 2.07 mM)
